Test results as given in ChEMBL document CHEMBL1671686, “Carbapenem-resistant KPC-2-producing Escherichia coli in a Tel Aviv Medical Center, 2005 to 2008” (2010).
In brackets after ≈: the same amount, converted by molar mass.

How the values were obtained:
Format in all cases: functional
Escherichia coli [1] = test: Antimicrobial activity against Escherichia coli isolate 540 expressing beta-lactamase KPC2, TEM and PFGE cluster 4 isolated from synovial fluid of patient by vitek-2 method
Escherichia coli [2] = test: Antimicrobial activity against Escherichia coli isolate 339T expressing beta-lactamase KPC2 and PFGE cluster 5 isolated from peritoneal fluid of patient by vitek-2 method
Escherichia coli [3] = test: Antimicrobial activity against Escherichia coli isolate 544 expressing beta-lactamase KPC2, TEM and PFGE cluster 4 isolated from abscess of patient by vitek-2 method
Escherichia coli [4] = test: Antimicrobial activity against Escherichia coli isolate 547 expressing beta-lactamase KPC2, TEM and PFGE cluster 4 isolated from blood of patient by vitek-2 method
Escherichia coli [5] = test: Antimicrobial activity against Escherichia coli isolate 1679 expressing beta-lactamase KPC2, SHV-12, TEM and PFGE cluster 6 isolated from peritoneal fluid of patient by vitek-2 method
Escherichia coli [6] = test: Antimicrobial activity against Escherichia coli DH10B by vitek-2 method; conditions: K-12 DH10B
Method in brief: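 Plasmid-free recipient E. coli DH10B, used as the host for electroporation transformants, was tested for susceptibility on the automated Vitek-2 system.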

Escherichia coli [7] = test: Antimicrobial activity against Escherichia coli isolate 157T expressing beta-lactamase KPC2 and PFGE cluster 3 isolated from urine of patient by vitek-2 method
Escherichia coli [8] = test: Antimicrobial activity against Escherichia coli isolate 360T expressing beta-lactamase KPC2, OXA-9 and PFGE cluster 1 isolated from urine of patient by vitek-2 method
Escherichia coli [9] = test: Antimicrobial activity against Escherichia coli isolate 386T expressing beta-lactamase KPC2, OXA-9 and PFGE cluster 1 isolated from wound of patient by vitek-2 method
Escherichia coli [10] = test: Antimicrobial activity against Escherichia coli isolate 329 expressing beta-lactamase KPC2, CTX-M-2, TEM and PFGE cluster 2 isolated from blood of patient by vitek-2 method
Escherichia coli [11] = test: Antimicrobial activity against Escherichia coli isolate 543 expressing beta-lactamase KPC2, CTX-M-15, TEM and PFGE cluster 4 isolated from synovial fluid of patient by vitek-2 method
Escherichia coli [12] = test: Antimicrobial activity against Escherichia coli isolate 1679T expressing beta-lactamase KPC2, TEM and PFGE cluster 6 isolated from peritoneal fluid of patient by vitek-2 method
Escherichia coli [13] = test: Antimicrobial activity against Escherichia coli isolate 157 expressing beta-lactamase KPC2, CTX-M-15, TEM and PFGE cluster 3 isolated from urine of patient by vitek-2 method
Escherichia coli [14] = test: Antimicrobial activity against Escherichia coli isolate 547T expressing beta-lactamase KPC2 and PFGE cluster 4 isolated from blood of patient by vitek-2 method
Escherichia coli [15] = test: Antimicrobial activity against Escherichia coli isolate 386 expressing beta-lactamase KPC2, CTX-M-15, OXA-9, TEM and PFGE cluster 1 isolated from wound of patient by vitek-2 method
Escherichia coli [16] = test: Antimicrobial activity against Escherichia coli isolate 360 expressing beta-lactamase KPC2, CTX-M-15, OXA-9, TEM and PFGE cluster 1 isolated from urine of patient by vitek-2 method
Escherichia coli [17] = test: Antimicrobial activity against Escherichia coli isolate 339 expressing beta-lactamase KPC2, TEM and PFGE cluster 5 isolated from peritoneal fluid of patient by vitek-2 method
Escherichia coli [18] = test: Antimicrobial activity against Escherichia coli isolate 329T expressing beta-lactamase KPC2 and PFGE cluster 2 isolated from blood of patient by vitek-2 method
Escherichia coli [19] = test: Antimicrobial activity against Escherichia coli isolate 543T expressing beta-lactamase KPC2 and PFGE cluster 4 isolated from synovial fluid of patient by vitek-2 method

| Molecule | MIC (Escherichia coli [1]) | MIC (Escherichia coli [2]) | MIC (Escherichia coli [3]) | MIC (Escherichia coli [4]) | MIC (Escherichia coli [5]) | MIC (Escherichia coli [6]) | MIC (Escherichia coli [7]) | MIC (Escherichia coli [8]) | MIC (Escherichia coli [9]) | MIC (Escherichia coli [10]) | MIC (Escherichia coli [11]) | MIC (Escherichia coli [12]) | MIC (Escherichia coli [14]) | MIC (Escherichia coli [15]) | MIC (Escherichia coli [17]) | MIC (Escherichia coli [18]) | MIC (Escherichia coli [19]) | MIC (Escherichia coli [13]; isolate 157, Urine) | MIC (Escherichia coli [16]; isolate 360, Urine) | other results |
| --- | --- | --- | --- | --- | --- | --- | --- | --- | --- | --- | --- | --- | --- | --- | --- | --- | --- | --- | --- | --- |
| GENTAMICIN | > 16 µg/mL | < 1 µg/mL | > 16 µg/mL | > 16 µg/mL | > 16 µg/mL | < 1 µg/mL | < 1 µg/mL | 2 µg/mL | 4 µg/mL | > 16 µg/mL | > 16 µg/mL | < 1 µg/mL | < 1 µg/mL | 4 µg/mL | > 16 µg/mL | < 1 µg/mL | < 1 µg/mL |  |  | MIC (Escherichia coli [13]): < 1 µg/mL; MIC (Escherichia coli [16]): 2 µg/mL |
| C[C@H]1COc2c(N3CCN(C)CC3)c(F)cc3c(=O)c(C(=O)O)cn1c23.C[C@H]1COc2c(N3CCN(C)CC3)c(F)cc3c(=O)c(C(=O)O)cn1c23.O [LEVOFLOXACIN] | > 8 µg/mL | < 0.25 µg/mL | > 8 µg/mL | > 8 µg/mL | > 8 µg/mL | < 0.25 µg/mL | < 0.25 µg/mL | < 0.25 µg/mL | < 0.25 µg/mL | > 8 µg/mL | > 8 µg/mL | < 0.25 µg/mL | < 0.25 µg/mL | > 8 µg/mL | > 8 µg/mL | < 0.25 µg/mL | < 0.25 µg/mL | > 8 µg/mL | > 8 µg/mL |  |
| CC(C)(O/N=C(\C(=O)N[C@@H]1C(=O)N2C(C(=O)[O-])=C(C[n+]3ccccc3)CS[C@H]12)c1csc(N)n1)C(=O)O [CEFTAZIDIME] | 4 µg/mL (≈ 7.32 µM) | 16 µg/mL (≈ 29.3 µM) | 16 µg/mL (≈ 29.3 µM) | 4 µg/mL (≈ 7.32 µM) | > 64 µg/mL | < 0.25 µg/mL | 16 µg/mL (≈ 29.3 µM) | 16 µg/mL (≈ 29.3 µM) | 16 µg/mL (≈ 29.3 µM) | > 64 µg/mL | 16 µg/mL (≈ 29.3 µM) | > 64 µg/mL | 16 µg/mL (≈ 29.3 µM) | > 64 µg/mL | 4 µg/mL (≈ 7.32 µM) | 16 µg/mL (≈ 29.3 µM) | 16 µg/mL (≈ 29.3 µM) | > 64 µg/mL | > 64 µg/mL |  |
| NCC[C@H](O)C(=O)N[C@@H]1C[C@H](N)[C@@H](O[C@H]2O[C@H](CN)[C@@H](O)[C@H](O)[C@H]2O)[C@H](O)[C@H]1O[C@H]1O[C@H](CO)[C@@H](O)[C@H](N)[C@H]1O [AMIKACIN] | 16 µg/mL (≈ 27.3 µM) | < 2 µg/mL | 8 µg/mL (≈ 13.7 µM) | 16 µg/mL (≈ 27.3 µM) | < 2 µg/mL | < 1 µg/mL | < 2 µg/mL | > 64 µg/mL | > 64 µg/mL | 32 µg/mL (≈ 54.6 µM) | > 64 µg/mL | 16 µg/mL (≈ 27.3 µM) | 16 µg/mL (≈ 27.3 µM) | > 64 µg/mL | 4 µg/mL (≈ 6.83 µM) | < 2 µg/mL | 16 µg/mL (≈ 27.3 µM) | 8 µg/mL (≈ 13.7 µM) | 32 µg/mL (≈ 54.6 µM) |  |
| O=C(O)c1cn(C2CC2)c2cc(N3CCNCC3)c(F)cc2c1=O [CIPROFLOXACIN] |  |  |  |  |  | < 0.25 µg/mL |  |  |  |  |  |  |  |  |  |  |  |  |  |  |
